Key:
Cavia porcellus = experiment: Antibronchospatic activity determined by histamine stimulated bronchospasm inhibition in guinea pigs after(i.v.) administration; format: functional, Bronchiole
Method in brief: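 Guinea pigs, Konzett–Rössler preparation. Bronchospasm was induced with histamine. Compound was given iv (1 mL/kg) 1 min before the agonist, dissolved in saline or saline with slight excess HCl or CH3SO3H (pH 3.5–4). Three doses were tested in duplicate, chosen to give 20–90% inhibition. ID75 was read graphically from log dose–response curves.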

Rattus norvegicus [1] = experiment: Rat PCA Test(50% inhibition of spot areas)in the female albino rats after (ip) administration in 10% aqueous acacia gum; format: functional; conditions: read-out: ID50 (the source's name)
Method in brief: (§1)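 Female albino rats (200–250 g) received intradermal ventral injections of rat anti-egg-albumin antiserum; donors were raised with egg albumin im plus H. pertussis ip, and serum was taken at 12 days. 24 h later, compound was given ip in 10% acacia gum (10 mL/kg), 10 rats/group. Challenge 30 min later was iv 0.3% egg albumin plus 1% Evans blue. Blued areas were measured 30 min after challenge.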

[2] = In vivo toxicity in mouse after oral administration with 10% aqueous acacia gum; format: organism-based
Method in brief: (§2)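 Female albino mice, 20-30 g. Compound given orally as solution or suspension in 10% aqueous acacia gum, 10 animals per dose. Deaths recorded over 7 days.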

Rattus norvegicus [3] = experiment: Rat PCA Test(50% inhibition of spot areas)in the female albino rats after (ip) administration in 10% aqueous acacia gum; value ranges from 145-288; format: functional; conditions: read-out: ID50 (the source's name); method in brief: as §1
[4] = In vivo toxic effect was determined in mouse after oral administration with 10% aqueous acacia gum; value ranges from 3.08-6.27; format: toxicity, organism-based; method in brief: as §2
Rattus norvegicus [5] = experiment: Inhibition of mast cell degranulation was assessed in female albino rats at a dose of 32 umol/kg iv; format: functional
Rattus norvegicus [6] = experiment: Rat PCA Test(50% inhibition of spot areas)in the female albino rats, using Goose and Blair method by dissolving or suspended the compound in 10% aqueous acacia gum and administered perorally.; Value ranges from (26-199); format: functional; conditions: po, read-out: ID50 (the source's name)
Method in brief: (§3)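 Female rats (200-250 g) were passively sensitized by ventral intradermal anti-egg-albumin antiserum. This was raised in rats by intramuscular 1% egg albumin plus ip H. pertussis vaccine, with serum taken at 12 days. After 24 h, groups of 10 were dosed orally with compound or vehicle (10 mL/kg). At 60 min, iv challenge used 0.3% egg albumin with 1% Evans blue. Blued areas were measured after 30 min.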

Rattus norvegicus [7] = experiment: Rat PCA Test(50% inhibition of spot areas)in the female albino rats after (ip) administration in 10% aqueous acacia gum; value ranges from 35-79; format: functional; conditions: read-out: ID50 (the source's name); method in brief: as §1
[8] = In vivo toxic effect was determined in mouse after intraperitoneal administration with 10% aqueous acacia gum; value ranges from 0.97-2.74; format: toxicity, organism-based; conditions: ip
Method in brief: (§4)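 Female albino mice (20-30 g), 10 animals per dose, dosed intraperitoneally with compound in solution or suspension; compounds tested as salts unless noted. Mortality was recorded over 7 days.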

[9] = In vivo toxic effect was determined in mouse after oral administration with 10% aqueous acacia gum; value ranges from 0.97-1.87; format: toxicity, organism-based; method in brief: as §2
Mus musculus = experiment: In vivo toxic effect was determined in mouse after intraperitoneal administration with 10% aqueous acacia gum; NA means poorly absorbed; format: toxicity, organism-based; conditions: ip; method in brief: as §4
Rattus norvegicus [10] = experiment: Rat PCA Test(50% inhibition of spot areas)in the female albino rats after ip administration in 10% aqueous acacia gum; format: functional; conditions: read-out: ID50 (the source's name)
Method in brief: (§5)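 Antiserum came from female rats given 1% egg albumin in 0.9% NaCl intramuscularly plus Haemophilus pertussis vaccine (2 × 10^10 organisms) intraperitoneally, and was collected 12 days later. Recipient rats (200-250 g) got it intradermally at a ventral site. After 24 h, groups of 10 received vehicle or compound ip. At 30 min they were challenged iv with 0.3% egg albumin plus 1% Evans blue. Blued skin areas were measured 30 min later.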

[11] = In vivo toxic effect was determined in mouse after intraperitoneal administration with 10% aqueous acacia gum; value ranges from 0.39-0.76; format: toxicity, organism-based; conditions: ip; method in brief: as §4
Rattus norvegicus [12] = experiment: Rat PCA Test(50% inhibition of spot areas)in the female albino rats after (ip) administration in 10% aqueous acacia gum; value ranges from 78-93; format: functional; conditions: read-out: ID50 (the source's name); method in brief: as §5
[13] = In vivo toxic effect was determined in mouse after intraperitoneal administration with 10% aqueous acacia gum; value ranges from 0.66-1.99; format: toxicity, organism-based; conditions: ip; method in brief: as §4
[14] = In vivo toxic effect was determined in mouse after oral administration with 10% aqueous acacia gum; value ranges from 0.93-1.70; format: toxicity, organism-based; method in brief: as §2
[15] = In vivo toxic effect was determined in mouse after intraperitoneal administration with 10% aqueous acacia gum; value ranges from 0.54-0.99; format: toxicity, organism-based; conditions: ip; method in brief: as §4
[16] = In vivo toxic effect was determined in mouse after oral administration with 10% aqueous acacia gum; value ranges from 0.94-1.65; format: toxicity, organism-based; method in brief: as §2
Rattus norvegicus [17] = experiment: Rat PCA Test(50% inhibition of spot areas)in the female albino rats after (ip) administration in 10% aqueous acacia gum; Value ranges from(42-57); format: functional; conditions: read-out: ID50 (the source's name); method in brief: as §1
[18] = In vivo toxic effect was determined in mouse after intraperitoneal administration with 10% aqueous acacia gum; value ranges from 0.41-0.93; format: toxicity, organism-based; conditions: ip; method in brief: as §4
[19] = In vivo toxic effect was determined in mouse after oral administration with 10% aqueous acacia gum;Value ranges from(1.30-1.80); format: toxicity, organism-based; method in brief: as §2
Rattus norvegicus [20] = experiment: Rat PCA Test(50% inhibition of spot areas)in the female albino rats after (ip) administration in 10% aqueous acacia gum; value ranges from 164-246; format: functional; conditions: read-out: ID50 (the source's name); method in brief: as §1
Rattus norvegicus [21] = experiment: Rat PCA Test(50% inhibition of spot areas)in the female albino rats after oral administration in 10% aqueous acacia gum; format: functional; conditions: read-out: ID50 (the source's name); method in brief: as §3

O=C(CCN1CCN(c2ccccn2)CC1)Nc1ccc(NC(=O)Nc2ccccc2)cc1
ID75 (Cavia porcellus): 0.31 µM/kg | ED50 (Rattus norvegicus [1]): > 225 µmol/kg | LD50 [2]: > 6700 µmol/kg

COc1cccc(N2CCN(CCC(=O)Nc3ccccc3[N+](=O)[O-])CC2)n1.Cl
ID75 (Cavia porcellus): 0.52 µM/kg | ED50 (Rattus norvegicus [1]): > 237 µmol/kg | LD50 [2]: > 7100 µmol/kg

COc1cccc(N2CCN(CCC(=O)Nc3ccc([N+](=O)[O-])cc3)CC2)n1.Cl
ID75 (Cavia porcellus): 0.16 µM/kg | ED50 (Rattus norvegicus [3]): 204 µmol/kg | LD50 [4]: 4390 µmol/kg

O=C(CCN1CCN(c2ccccn2)CC1)Nc1ccccc1
inhibition in vivo at 32 µmol/kg (Rattus norvegicus [5]): 12% | ED50 (Rattus norvegicus [6]): 72 µmol/kg | ED50 (Rattus norvegicus [7]): 53 µmol/kg | LD50 [8]: 1160 µmol/kg | LD50 [9]: 1350 µmol/kg

NS(=O)(=O)c1ccc(NC(=O)CCN2CCN(c3ccccn3)CC2)cc1
ID75 (Cavia porcellus): 0.19 µM/kg | ED50 (Rattus norvegicus [1]): > 257 µmol/kg | LD50 [2]: > 7700 µmol/kg | LD50 (Mus musculus): Not Active

Cc1cc(N)cc(C)c1C(=O)NCCN1CCN(c2ccccn2)CC1.Cl
ID75 (Cavia porcellus): 5.27 µM/kg | ED50 (Rattus norvegicus [10]): > 167 µmol/kg | LD50 [11]: 550 µmol/kg

Cl.Cl.O=C(CCN1CCN(c2ccccn2)CC1)Nc1c(Cl)cccc1Cl
ID75 (Cavia porcellus): 0.4 µM/kg | ED50 (Rattus norvegicus [12]): 85 µmol/kg | LD50 [13]: 800 µmol/kg | LD50 [14]: 1240 µmol/kg

CC(=O)c1cccc(NC(=O)CCN2CCN(c3ccccn3)CC2)c1.Cl.Cl
ID75 (Cavia porcellus): 0.2 µM/kg | LD50 [15]: 680 µmol/kg | LD50 [16]: 1110 µmol/kg

CC(=O)c1ccc(NC(=O)CCN2CCN(c3ccccn3)CC2)cc1.Cl.Cl
ID75 (Cavia porcellus): 0.02 µM/kg | ED50 (Rattus norvegicus [17]): 49 µmol/kg | LD50 [18]: 480 µmol/kg | LD50 [19]: 1500 µmol/kg

NC(=O)Nc1ccc(NC(=O)CCN2CCN(c3ccccn3)CC2)cc1
ID75 (Cavia porcellus): 0.25 µM/kg | ED50 (Rattus norvegicus [20]): 194 µmol/kg | ED50 (Rattus norvegicus [21]): > 271 µmol/kg | LD50 [2]: > 8100 µmol/kg
